Consider two molecules from ChEMBL document CHEMBL1681705, “Optimisation of ITK inhibitors through successive iterative design cycles” (Bioorg Med Chem Lett, 2011).

Assay [1] addresses T1, Cytoplasmic tyrosine-protein kinase BMX (Homo sapiens) (UniProt P51813).
T1 sequence (whole entry): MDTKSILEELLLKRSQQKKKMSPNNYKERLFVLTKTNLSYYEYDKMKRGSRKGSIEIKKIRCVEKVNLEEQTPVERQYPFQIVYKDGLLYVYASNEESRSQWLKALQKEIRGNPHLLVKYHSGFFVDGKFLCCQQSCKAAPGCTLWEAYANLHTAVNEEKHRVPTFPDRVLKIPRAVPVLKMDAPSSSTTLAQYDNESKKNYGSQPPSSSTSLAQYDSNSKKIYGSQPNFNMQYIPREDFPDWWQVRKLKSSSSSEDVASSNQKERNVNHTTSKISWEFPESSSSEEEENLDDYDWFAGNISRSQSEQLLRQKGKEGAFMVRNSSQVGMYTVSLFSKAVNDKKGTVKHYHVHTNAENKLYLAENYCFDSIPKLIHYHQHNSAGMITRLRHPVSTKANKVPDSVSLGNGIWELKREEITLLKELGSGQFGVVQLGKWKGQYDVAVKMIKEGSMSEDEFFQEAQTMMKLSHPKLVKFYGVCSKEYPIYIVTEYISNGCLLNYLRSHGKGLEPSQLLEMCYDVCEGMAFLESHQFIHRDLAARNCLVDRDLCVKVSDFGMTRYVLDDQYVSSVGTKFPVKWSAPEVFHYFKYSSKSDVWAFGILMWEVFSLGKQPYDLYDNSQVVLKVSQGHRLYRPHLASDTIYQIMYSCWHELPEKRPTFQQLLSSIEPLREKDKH
Description: Inhibition of Bmx at 0.1 uM; values are per cent of control.

Assay [2] concerns the target Tyrosine-protein kinase Fgr (Homo sapiens) (UniProt P09769). Description: Inhibition of Fgr at 1 uM; values are per cent of control.
Assay [3] concerns the target Serine/threonine-protein kinase pim-1 (Homo sapiens) (UniProt P11309). Briefly: Inhibition of Pim-1 at 0.1 uM; values are per cent of control.
Assay [4] in a line: Inhibition of PDK1 at 0.1 uM.
The target in assay [5] is Mitogen-activated protein kinase 10 (Homo sapiens) (UniProt P53779). Briefly: Inhibition of JNK3 at 1 uM. The gist of the method: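 Single-point profiling in a panel of 108 kinases. Each selected inhibitor was tested at two concentrations, 0.1 and 1.0 micromolar. Values are reported as inhibition at each concentration.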
Assay [6] concerns the target Glycogen synthase kinase-3 beta (Homo sapiens) (UniProt P49841). Briefly: Inhibition of GSK3-beta at 0.1 uM; values are per cent of control.
In assay [7] the target is T2, Tyrosine-protein kinase ITK/TSK (Homo sapiens) (UniProt Q08881).
T2 sequence (whole entry): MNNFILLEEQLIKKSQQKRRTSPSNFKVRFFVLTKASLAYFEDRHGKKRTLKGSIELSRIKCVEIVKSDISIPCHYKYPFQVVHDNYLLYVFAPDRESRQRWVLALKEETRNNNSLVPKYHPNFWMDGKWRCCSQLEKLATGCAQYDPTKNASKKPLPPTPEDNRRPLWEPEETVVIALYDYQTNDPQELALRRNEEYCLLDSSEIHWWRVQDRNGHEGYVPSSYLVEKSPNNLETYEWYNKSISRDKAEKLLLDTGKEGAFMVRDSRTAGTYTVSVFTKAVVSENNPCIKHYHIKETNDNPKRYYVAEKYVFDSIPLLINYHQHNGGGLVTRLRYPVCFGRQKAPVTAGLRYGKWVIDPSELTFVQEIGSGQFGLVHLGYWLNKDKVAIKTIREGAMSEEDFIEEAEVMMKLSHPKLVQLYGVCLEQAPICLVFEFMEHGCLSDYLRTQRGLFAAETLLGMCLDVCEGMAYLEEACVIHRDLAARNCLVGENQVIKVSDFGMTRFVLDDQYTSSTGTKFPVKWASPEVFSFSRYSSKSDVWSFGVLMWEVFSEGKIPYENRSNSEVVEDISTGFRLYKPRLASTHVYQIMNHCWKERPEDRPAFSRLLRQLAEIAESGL
Briefly: Inhibition of Itk at 0.1 uM; values are per cent of control.

Assay [8] addresses T3, Serine/threonine-protein kinase Chk1 (Homo sapiens) (UniProt O14757).
T3 sequence (whole entry): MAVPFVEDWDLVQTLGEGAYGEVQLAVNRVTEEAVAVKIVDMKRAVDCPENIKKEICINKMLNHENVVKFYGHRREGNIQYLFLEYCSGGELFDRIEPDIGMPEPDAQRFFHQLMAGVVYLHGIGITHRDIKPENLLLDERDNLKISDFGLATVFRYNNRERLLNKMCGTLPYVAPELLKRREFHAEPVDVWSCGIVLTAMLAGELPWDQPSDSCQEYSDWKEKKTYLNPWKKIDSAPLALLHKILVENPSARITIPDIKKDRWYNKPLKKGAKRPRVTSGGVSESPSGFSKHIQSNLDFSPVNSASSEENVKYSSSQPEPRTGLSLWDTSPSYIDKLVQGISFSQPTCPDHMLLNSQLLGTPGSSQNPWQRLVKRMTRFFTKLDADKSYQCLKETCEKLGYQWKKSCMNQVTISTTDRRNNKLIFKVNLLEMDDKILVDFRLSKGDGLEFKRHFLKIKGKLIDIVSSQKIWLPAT
Description: Inhibition of CHK1 at 1 uM; values are per cent of control.

The nature of assay [9]: cells. To be noted: Homo sapiens, T-cell.

Chain of Mitogen-activated protein kinase 10 (Homo sapiens) (P53779 whole entry): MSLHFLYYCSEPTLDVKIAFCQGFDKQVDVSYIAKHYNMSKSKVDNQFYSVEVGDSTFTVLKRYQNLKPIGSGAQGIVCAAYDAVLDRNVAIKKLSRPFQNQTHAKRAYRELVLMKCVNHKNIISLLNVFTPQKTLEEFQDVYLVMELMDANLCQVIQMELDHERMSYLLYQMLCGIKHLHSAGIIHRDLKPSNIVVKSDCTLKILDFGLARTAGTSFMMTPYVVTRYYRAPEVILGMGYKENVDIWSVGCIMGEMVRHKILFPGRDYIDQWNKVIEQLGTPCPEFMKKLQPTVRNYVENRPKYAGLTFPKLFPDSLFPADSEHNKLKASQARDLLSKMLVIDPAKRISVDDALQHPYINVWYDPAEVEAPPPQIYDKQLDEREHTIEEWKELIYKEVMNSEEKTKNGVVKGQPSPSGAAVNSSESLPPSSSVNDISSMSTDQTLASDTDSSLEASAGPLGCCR
Chain of Tyrosine-protein kinase Fgr (Homo sapiens) (P09769 2-529 limits assumed): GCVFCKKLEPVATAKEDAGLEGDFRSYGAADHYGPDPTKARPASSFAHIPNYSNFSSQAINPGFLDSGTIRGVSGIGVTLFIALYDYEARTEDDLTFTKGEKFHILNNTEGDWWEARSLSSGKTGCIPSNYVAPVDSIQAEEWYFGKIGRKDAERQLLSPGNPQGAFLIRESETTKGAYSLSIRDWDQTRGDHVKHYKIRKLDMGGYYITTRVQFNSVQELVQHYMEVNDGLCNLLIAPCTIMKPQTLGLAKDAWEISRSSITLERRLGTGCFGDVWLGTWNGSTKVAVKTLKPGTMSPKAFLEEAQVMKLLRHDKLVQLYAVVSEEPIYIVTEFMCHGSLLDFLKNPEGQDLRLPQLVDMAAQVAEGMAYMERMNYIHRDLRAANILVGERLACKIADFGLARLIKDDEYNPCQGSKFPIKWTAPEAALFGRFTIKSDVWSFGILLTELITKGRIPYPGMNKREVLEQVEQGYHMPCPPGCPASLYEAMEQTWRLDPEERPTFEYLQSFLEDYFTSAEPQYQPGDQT
Chain of Serine/threonine-protein kinase pim-1 (Homo sapiens) (P11309 whole entry, looked up): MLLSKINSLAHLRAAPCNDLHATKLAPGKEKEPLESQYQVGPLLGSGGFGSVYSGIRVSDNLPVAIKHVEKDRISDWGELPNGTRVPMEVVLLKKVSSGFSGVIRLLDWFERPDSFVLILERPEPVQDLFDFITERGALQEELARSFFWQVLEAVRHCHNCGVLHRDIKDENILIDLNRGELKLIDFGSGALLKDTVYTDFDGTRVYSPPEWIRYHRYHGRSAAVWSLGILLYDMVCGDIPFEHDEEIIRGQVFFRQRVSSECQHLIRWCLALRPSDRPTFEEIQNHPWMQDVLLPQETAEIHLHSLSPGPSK
Chain of Glycogen synthase kinase-3 beta (Homo sapiens) (P49841 whole entry, looked up): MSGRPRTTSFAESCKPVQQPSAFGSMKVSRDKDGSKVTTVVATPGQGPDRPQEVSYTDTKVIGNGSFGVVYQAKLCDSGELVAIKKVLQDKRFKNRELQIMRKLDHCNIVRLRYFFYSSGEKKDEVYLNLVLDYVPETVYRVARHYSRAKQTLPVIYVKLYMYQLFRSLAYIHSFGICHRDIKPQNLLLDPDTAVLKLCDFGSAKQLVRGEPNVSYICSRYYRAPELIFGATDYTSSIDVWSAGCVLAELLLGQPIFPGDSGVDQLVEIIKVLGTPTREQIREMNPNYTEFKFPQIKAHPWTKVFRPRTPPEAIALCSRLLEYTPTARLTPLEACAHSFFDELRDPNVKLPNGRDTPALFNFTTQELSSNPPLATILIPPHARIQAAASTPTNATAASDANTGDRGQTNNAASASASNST

With `Cc1ccc2cc(-c3n[nH]c4ccc(NC5CCNC5)cc34)[nH]c2c1` (stereo not drawn), the residual activity in assay [1] was 15%; in [2], -1%; in assay [3], 100%; in [6], 97%; in assay [7] it was 41%; in assay [8], 6%. In addition, the inhibition is 46% in assay [4] and 36% in [5]. Further, half-maximal inhibition in [9] (IC50) required 0.02 µM.

For the molecule `Cc1ccc2cc(-c3n[nH]c4ccc(NC5CCN(Cc6ccccc6)CC5)cc34)[nH]c2c1`, the residual activity came out at 45% in assay [1]; 0% in assay [2]; 106% in assay [3]; 97% in assay [6]; 14% in assay [7]; 40% in assay [8]. The figures for the inhibition in [4] and in [5] were 87% and 91%, respectively. The same molecule registered an IC50 in [9] of 0.5 µM.

For orientation: residual activity means the signal under treatment as a percentage of the control signal. One may read the inhibition as the relative decrease from the control value, in per cent. Low readings indicate a response near the control, high ones a response far below the control. In general, IC50 refers to the midpoint of a concentration-inhibition curve. Low values mean higher potency, high ones lower potency.
